# Measured values reported in ChEMBL document CHEMBL4732100, “Water-soluble inhibitors of ABCG2 (BCRP) - A fragment-based and computational approach” (Eur J Med Chem, 2021).
# Columns and labels:
# [1] = target: T1, Broad substrate specificity ATP-binding cassette transporter ABCG2 (Homo sapiens, UniProt Q9UNQ0); assay: Inhibition of human ABCG2 in human MCF7/Topo cells assessed as accumulation of substrate Hoechst […] stain measured after 2 hrs by fluorometric microplate reader assay; assay type: cell-based
# T1 sequence (Q9UNQ0 whole entry): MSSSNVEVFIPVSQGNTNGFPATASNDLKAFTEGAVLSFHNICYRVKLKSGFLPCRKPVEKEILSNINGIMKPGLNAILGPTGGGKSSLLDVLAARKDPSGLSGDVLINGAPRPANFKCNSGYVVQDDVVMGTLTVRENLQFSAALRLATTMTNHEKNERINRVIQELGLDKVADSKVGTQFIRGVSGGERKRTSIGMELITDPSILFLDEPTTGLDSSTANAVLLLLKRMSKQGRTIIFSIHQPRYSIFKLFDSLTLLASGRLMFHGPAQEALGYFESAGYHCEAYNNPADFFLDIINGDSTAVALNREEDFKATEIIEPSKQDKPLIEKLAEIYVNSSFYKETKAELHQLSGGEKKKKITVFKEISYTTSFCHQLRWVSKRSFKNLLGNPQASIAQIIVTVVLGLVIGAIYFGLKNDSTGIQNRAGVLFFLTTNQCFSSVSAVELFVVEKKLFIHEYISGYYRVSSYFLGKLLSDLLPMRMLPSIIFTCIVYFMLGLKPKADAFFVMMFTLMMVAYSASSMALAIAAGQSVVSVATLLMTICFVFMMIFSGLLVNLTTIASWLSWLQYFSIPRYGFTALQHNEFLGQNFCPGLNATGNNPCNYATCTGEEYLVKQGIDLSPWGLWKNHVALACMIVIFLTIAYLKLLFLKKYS
# [2] = target: ATP-dependent translocase ABCB1 (Homo sapiens, UniProt P08183); assay: Inhibition of ABCB1 in human KB-V1 cells assessed as accumulation of substrate calcein-AM stain measured after 10 mins by fluorometric microplate reader assay; assay type: cell-based
# Method in brief: (§1)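 KB-V1 cells (ABCB1-overexpressing KB variant) kept under 330 nM vinblastine. Calcein-AM accumulation read by fluorescence after intracellular cleavage to calcein. Compounds tested up to 100 µM. Inhibition is normalized to 10 µM tariquidar set to 100% (Imax). Mean ± SEM from ≥3 experiments in triplicate.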
# [3] = Inhibition of human ABCC1 expressed in MDCK-MRP1 cells assessed as accumulation of substrate calcein-AM stain measured after 1 hr by fluorometric microplate reader assay; assay type: cell-based, Canis lupus familiaris
# Method in brief: (§2)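 MDCK.2 cells transfected with human ABCC1 (MDCK.2-MRP1), trypsinized with 2X trypsin/EDTA for 30 min. Calcein-AM accumulation measured fluorometrically. Compounds tested up to 100 µM. Inhibition is normalized to 30 µM reversan set to 100% (Imax). Mean ± SEM from ≥3 experiments in triplicate.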
# [4] = Kinetic solubility of compound in PBS at pH 7.4 measured after 2 hrs by turbidimetric measurement; conditions: read-out: Kinetic_solubility
# [5] = target: T2, ABCG2 (Homo sapiens, UniProt Q9UNQ0); assay: Inhibition of human ABCG2 in human MCF7/Topo cells assessed as accumulation of substrate Hoechst […] stain at 10 uM measured after 2 hrs by fluorometric microplate reader assay relative to FTC; assay type: cell-based; conditions: read-out: Imax
# T2 sequence (Q9UNQ0 whole entry): T1 sequence (Q9UNQ0 whole entry)
# [6] = Thermodynamic solubility of compound in PBS at pH 7.4 […] by shake-flask method; assay type: physicochemical; conditions: buffer
# [7] = Cytotoxicity against human MCF7/Topo cells assessed as inhibition of cell proliferation at 1 uM measured by crystal violet based microplate reader assay
# Method in brief: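 MCF-7/Topo cells grown in DMEM/High with 2% (v/v) 200 mM L-glutamine and 10% FCS at 37 °C, 5% CO2, kept under 550 nM topotecan. Long-term incubation with inhibitor. Value given as corrected T/C = (T−C0)/(C−C0)·100 from absorbance; cytocidal effect (T−C0)/C0·100 when T<C0. Mean ± SEM of two to three experiments, each in octuplicate.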
# [8] = target: ABCB1 (Homo sapiens, UniProt P08183); assay: Inhibition of ABCB1 in human KB-V1 cells assessed as accumulation of substrate calcein-AM stain at 10 uM measured after 10 mins by fluorometric microplate reader assay relative to Tariquidar; assay type: cell-based; conditions: probe calcein-AM, read-out: Imax; method in brief: as §1
# [9] = tested on: MDCK-MRP1; assay: Inhibition of human ABCC1 expressed in MDCK-MRP1 cells assessed as accumulation of substrate calcein-AM stain at 30 uM measured after 1 hr by fluorometric microplate reader assay relative to Reversan; assay type: cell-based; conditions: Canis lupus familiaris; method in brief: as §2
# Chain of ATP-dependent translocase ABCB1 (P08183 whole entry): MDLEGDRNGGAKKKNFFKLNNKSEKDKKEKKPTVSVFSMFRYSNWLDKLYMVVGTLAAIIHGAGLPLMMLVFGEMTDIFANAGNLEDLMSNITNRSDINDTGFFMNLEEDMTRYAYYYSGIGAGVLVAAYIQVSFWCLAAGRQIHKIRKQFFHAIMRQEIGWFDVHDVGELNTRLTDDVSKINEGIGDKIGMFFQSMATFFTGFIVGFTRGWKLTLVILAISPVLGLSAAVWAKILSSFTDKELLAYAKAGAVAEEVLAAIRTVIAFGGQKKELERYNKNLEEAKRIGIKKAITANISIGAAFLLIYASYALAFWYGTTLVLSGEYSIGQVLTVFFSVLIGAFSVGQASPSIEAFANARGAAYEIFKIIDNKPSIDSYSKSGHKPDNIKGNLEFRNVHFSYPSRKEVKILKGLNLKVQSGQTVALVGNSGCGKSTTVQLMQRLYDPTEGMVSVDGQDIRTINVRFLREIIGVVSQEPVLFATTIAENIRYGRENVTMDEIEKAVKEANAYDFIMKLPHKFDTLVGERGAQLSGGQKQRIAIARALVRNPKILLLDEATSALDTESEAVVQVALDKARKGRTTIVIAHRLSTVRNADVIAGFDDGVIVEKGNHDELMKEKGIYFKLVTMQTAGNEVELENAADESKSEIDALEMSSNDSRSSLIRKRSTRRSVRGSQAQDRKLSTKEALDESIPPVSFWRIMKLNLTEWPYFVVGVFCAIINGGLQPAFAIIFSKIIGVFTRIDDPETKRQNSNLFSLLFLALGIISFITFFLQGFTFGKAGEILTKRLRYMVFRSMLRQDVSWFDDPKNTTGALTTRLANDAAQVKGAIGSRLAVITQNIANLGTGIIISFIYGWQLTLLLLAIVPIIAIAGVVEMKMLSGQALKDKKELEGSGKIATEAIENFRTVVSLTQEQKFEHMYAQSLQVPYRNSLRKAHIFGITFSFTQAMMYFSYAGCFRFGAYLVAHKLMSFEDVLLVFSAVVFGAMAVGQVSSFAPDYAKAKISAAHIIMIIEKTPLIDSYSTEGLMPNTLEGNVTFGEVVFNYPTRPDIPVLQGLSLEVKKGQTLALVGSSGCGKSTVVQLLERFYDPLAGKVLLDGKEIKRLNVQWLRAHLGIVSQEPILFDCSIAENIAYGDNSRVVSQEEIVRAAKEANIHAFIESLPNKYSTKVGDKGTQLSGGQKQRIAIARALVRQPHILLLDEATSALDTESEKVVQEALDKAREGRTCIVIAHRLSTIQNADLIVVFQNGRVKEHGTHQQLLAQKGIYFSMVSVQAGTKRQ
# Chain of ABCB1 (P08183 whole entry): as above
Compound,IC50 ([1]; mcf7/topo),IC50 ([2]; kb-v1),IC50 [3],solubility kinetic at 2 h [4] [µM],IC50 ([1]; read-out: IC50) [nM],"Emax at 2 h, 10 µM [5] [%]",Therm_solubility [6] [µM],Activity [7],IC50 ([2]; read-out: IC50) [nM],"Emax at 10 min, 10 µM [8] [%]",IC50 ([3]; read-out: IC50) [nM],Imax [9] [%]
CCC(=O)c1ccc(-c2cn(CC(=O)O)nn2)cc1NC(=O)c1cc(=O)c2ccccc2o1,Not Active,Not Active,Not Active,10,,,,,,,,
CCC(=O)c1ccc(-c2cn(-c3ccc(CCN4CCc5cc(OC)c(OC)cc5C4)cc3)nn2)cc1NC(=O)c1ccc2c(n1)CCCC2,,Not Active,Not Active,7,180,63,< 0.1,,,,,
CCC(=O)c1ccc(-c2cn(-c3ccc(CCN4CCc5cc(OC)c(OC)cc5C4)cc3)nn2)cc1NC(=O)c1cccc(OC)n1,,Not Active,Not Active,7,322,92,< 0.1,Non-Toxic,,,,
CCC(=O)c1ccc(-c2cn(-c3ccc(CCN4CCc5cc(OC)c(OC)cc5C4)cc3)nn2)cc1NC(=O)c1cccc(C)n1,,,Not Active,3,166,81,0.445,,> 9970,> 19,,
CCC(=O)c1ccc(-c2cn(CCO)nn2)cc1NC(=O)c1cc(=O)c2ccccc2o1,,,,3,> 1100,> 71,0.575,,> 2290,> 41,> 1960,> 33
COC(=O)c1ccc(Br)cc1NC(=O)c1cc(=O)c2ccccc2o1,,Not Active,Not Active,10,140,91,0.109,,,,,
CCC(=O)c1ccc(-c2cn(-c3ccc(CCN4CCc5cc(OC)c(OC)cc5C4)cc3)nn2)cc1NC(=O)c1cc(=O)c2ccccc2o1,,Not Active,Not Active,7,80,65,0.149,,,,,
CCC(=O)c1ccc(-c2cn(-c3ccc(CCN4CCc5cc(OC)c(OC)cc5C4)cc3)nn2)cc1NC(=O)c1cccc(N)n1,,Not Active,Not Active,10,82,75,< 0.1,,,,,
COC(=O)c1ccc(-c2cn(-c3ccc(CCN4CCc5cc(OC)c(OC)cc5C4)cc3)nn2)cc1NC(=O)c1ccc2ccccc2n1,,Not Active,,,,,,,,,,
CCC(=O)c1ccc(-c2cn(-c3ccc(CCN4CCc5cc(OC)c(OC)cc5C4)cc3)nn2)cc1NC(=O)c1ccc2ccccc2n1,,Not Active,,3,,,0.078,,,,,
CCC(=O)c1ccc(-c2cn(-c3ccc(CCN4CCc5cc(OC)c(OC)cc5C4)cc3)nn2)cc1NC(=O)c1cccc(O)n1,,,Not Active,7,328,75,0.855,,> 18500,> 14,,
COC(=O)c1ccc(Br)cc1NC(=O)c1ccc2ccccc2n1,,Not Active,Not Active,,1920,86,,,,,,
CCC(=O)c1ccc(-c2cn(-c3ccc(CCN4CCc5cc(OC)c(OC)cc5C4)cc3)nn2)cc1NC(=O)c1ccc(OC)cn1,,,Not Active,3,116,68,0.119,,> 2780,> 13,,
CCC(=O)c1ccc(-c2cn(CCN3CCCC3)nn2)cc1NC(=O)c1cc(=O)c2ccccc2o1,,Not Active,Not Active,30,158,70,1.483,,,,,
CCC(=O)c1ccc(-c2cn(-c3ccc(CCN4CCc5cc(OC)c(OC)cc5C4)cc3)nn2)cc1NC(=O)c1cccc([N+](=O)[O-])n1,,Not Active,Not Active,10,70,91,< 0.1,,,,,
CCC(=O)c1ccc(-c2cn(-c3ccc(CCN4CCc5cc(OC)c(OC)cc5C4)cc3)nn2)cc1NC(=O)c1ccc2ccccc2c1,,Not Active,Not Active,3,249,70,< 0.1,,,,,
CCC(=O)c1ccc(-c2cn(-c3ccc(CCN4CCc5cc(OC)c(OC)cc5C4)cc3)nn2)cc1NC(=O)c1cc2ccccc2o1,,Not Active,Not Active,7,120,78,< 0.1,,,,,
Cc1ccc(-c2cn(CCO)nn2)c(NC(=O)c2cc(=O)c3ccccc3o2)c1,,Not Active,Not Active,3,447,91,< 0.1,,,,,
COc1cc2c(cc1OC)CN(CCc1ccc(-n3cc(-c4ccccc4)nn3)cc1)CC2,,Not Active,Not Active,,3610,41,,,,,,
CCC(=O)c1ccc(-c2cn(-c3ccc(CCN4CCc5cc(OC)c(OC)cc5C4)cc3)nn2)cc1NC(=O)c1cccc(Cl)n1,,Not Active,Not Active,1,116,95,< 0.1,,,,,
